In ChEMBL document CHEMBL3414548, “Luotonin-A based quinazolinones cause apoptosis and senescence via HDAC inhibition and activation of tumor suppressor proteins in HeLa cells” (Eur J Med Chem, 2015):

How the values were obtained:
HEK293 [1] = test: Selectivity index, ratio of IC50 for HEK cells to IC50 for human K562 cells; type: functional
Procedure, shortened: (§1)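 Selectivity index is IC50 in normal HEK cells divided by IC50 in the cancer cell line.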

K562 = test: Cytotoxicity against human K562 cells after 72 hrs by MTT assay; type: functional, cell-based; details: K562, 72 h
Procedure, shortened: (§2)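 Cells were seeded at 1×10⁴ per well and preincubated 18 h at 37 °C, 5% CO₂. They were then exposed to 1–256 μM for 72 h with DMSO ≤0.25%. MTT was added for 2 h and formazan was solubilized in extraction buffer before reading OD at 570 nm. IC50 is mean ± SD of three independent experiments. HEK is the normal-cell line; cancer lines were grown in DMEM with 10% serum.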

MCF7 = test: Cytotoxicity against human MCF7 cells after 72 hrs by MTT assay; type: functional, cell-based; details: MCF7, 72 h; procedure, shortened: as §2
HeLa [2] = test: Cytotoxicity against human HeLa cells after 72 hrs by MTT assay; type: functional, cell-based; procedure, shortened: as §2
HeLa [3] = test: Selectivity index, ratio of IC50 for HEK cells to IC50 for human HeLa cells; type: functional; procedure, shortened: as §1
[4] = Cytotoxicity against HEK cells after 72 hrs by MTT assay; type: cell-based; details: Homo sapiens, HEK293, 72 h; procedure, shortened: as §2
HEK293 [5] = test: Selectivity index, ratio of IC50 for HEK cells to IC50 for human MCF7 cells; type: functional; procedure, shortened: as §1
HeLa [6] = test: Cell cycle arrest in human HeLa cells assessed as accumulation at S phase at 8 uM after 48 hrs by propidium iodide staining-based flow cytometric analysis (reference value: 10%); type: functional
HeLa [7] = test: Cell cycle arrest in human HeLa cells assessed as accumulation at S phase at 4 uM after 48 hrs by propidium iodide staining-based flow cytometric analysis (reference value: 7%); type: functional
HeLa [8] = test: Cell cycle arrest in human HeLa cells assessed as accumulation at G0 phase at 8 uM after 48 hrs by propidium iodide staining-based flow cytometric analysis (reference value: 3%); type: functional
HeLa [9] = test: Cell cycle arrest in human HeLa cells assessed as accumulation at G0/G1 phase at 4 uM after 48 hrs by propidium iodide staining-based flow cytometric analysis (reference value: 62%); type: functional
HeLa [10] = test: Cell cycle arrest in human HeLa cells assessed as accumulation at G2/M phase at 4 uM after 48 hrs by propidium iodide staining-based flow cytometric analysis (reference value: 19%)
HeLa [11] = test: Cell cycle arrest in human HeLa cells assessed as accumulation at G1 phase at 8 uM after 48 hrs by propidium iodide staining-based flow cytometric analysis (reference value: 68%); type: functional
HeLa [12] = test: Cell cycle arrest in human HeLa cells assessed as accumulation at G2/M phase at 4 uM after 48 hrs by propidium iodide staining-based flow cytometric analysis (reference value: 31%); type: functional

SMILES	Ratio IC50 (HEK293 [1])	IC50 (K562)	IC50 (MCF7)	IC50 (HeLa [2])	Ratio IC50 (HeLa [3])	IC50 [4]	Ratio IC50 (HEK293 [5])	Activity (HeLa [6])	Activity (HeLa [7])	Activity (HeLa [8])	Activity (HeLa [9])	Activity (HeLa [10])	Activity (HeLa [11])	Activity (HeLa [12])
COc1ccc2cc(-c3cn(Cc4ccccc4-n4c(C)nc5cc(OC)c(OC)cc5c4=O)nn3)ccc2c1	2.42	28 µM	18.2 µM	14.6 µM	4.65	68 µM	3.74	–	–	–	–	–	–	–
COc1cc2nc(C)n(-c3ccccc3Cn3cc(-c4cccc(C)c4)nn3)c(=O)c2cc1OC	1.77	31.5 µM	18 µM	14.4 µM	3.88	56 µM	3.1	–	–	–	–	–	–	–
COc1cc2nc(C)n(-c3ccccc3Cn3ccnn3)c(=O)c2cc1OC	3.4	28.8 µM	23.7 µM	12.6 µM	7.77	98 µM	4.13	–	–	–	–	–	–	–
COc1cc2nc(C)n(-c3ccccc3Cn3cc(-c4cc5ccccc5c5ccccc45)nn3)c(=O)c2cc1OC	3.47	25.6 µM	13.2 µM	12.8 µM	6.95	89 µM	6.72	–	–	–	–	–	–	–
COc1cc2nc(C)n(-c3ccccc3Cn3cc(S)nn3)c(=O)c2cc1OC	7.03	30.4 µM	9.77 µM	10.5 µM	20.38	214 µM	21.9	5%	6%	5%	71%	20%	70%	23%
COc1ccc(-c2cn(Cc3ccccc3-n3c(C)nc4cc(OC)c(OC)cc4c3=O)nn2)cc1	3.2	22.4 µM	14 µM	11.9 µM	6.06	72 µM	5.15	–	–	–	–	–	–	–
CCCCCC(O)c1cn(Cc2ccccc2-n2c(C)nc3cc(OC)c(OC)cc3c2=O)nn1 (stereo unspecified)	2.09	22.9 µM	17.9 µM	16 µM	3	48 µM	2.68	–	–	–	–	–	–	–
COc1ccc(-c2cn(Cc3ccccc3-n3c(C)nc4ccccc4c3=O)nn2)cc1	5.17	22.4 µM	14.4 µM	12.8 µM	9.06	116 µM	8.05	–	–	–	–	–	–	–
CCCCCCc1cn(Cc2ccccc2-n2c(C)nc3cc(OC)c(OC)cc3c2=O)nn1	2.2	24 µM	17.7 µM	14.6 µM	3.62	53 µM	2.98	–	–	–	–	–	–	–
COc1cc2nc(C)n(-c3ccccc3Cn3cc(CCO)nn3)c(=O)c2cc1OC	4.66	26.6 µM	14 µM	16 µM	7.75	124 µM	8.85	–	–	–	–	–	–	–
COc1ccc2cc(-c3cn(Cc4ccccc4-n4c(C)nc5ccccc5c4=O)nn3)ccc2c1	9.11	19.5 µM	8.72 µM	8.68 µM	20.5	178 µM	20.41	5%	5%	5%	73%	17%	72%	22%
